Bioassay records (PubChem)
CDK5 p35 inh: blocks human CDK5/p35 kinase activity | Recombinant CDK5/p35, ADP-Glo luminescence, 60 min | AID 488839 | Q00535+Q15078 | inhibition, % at 10 µM | 330,000 compounds, 0.01% hits;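 active = highest replicate inhibition of at least 50% and at least 75% of replicates reaching 50%; inconclusive = only one of the two criteria met; inactive = both criteria failed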;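 also: plate controls were DMSO neutral control for no effect and GW8510 at 10 µM for full effect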
dFosB act-1: enhances mouse delta FosB homodimer DNA binding; activation, % at 25 µM; purified delta FosB, TAMRA-CDK5 oligo fluorescence polarization; percent of positive-control signal above neutral wells; 340,000 compounds, 0.99% hits;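 active = mean activation above about 17%, with every replicate also reaching it, limit read from the data, passing the limit was not always enough; inconclusive = only one of the two conditions met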
Target sequence (P13346 whole entry, looked up): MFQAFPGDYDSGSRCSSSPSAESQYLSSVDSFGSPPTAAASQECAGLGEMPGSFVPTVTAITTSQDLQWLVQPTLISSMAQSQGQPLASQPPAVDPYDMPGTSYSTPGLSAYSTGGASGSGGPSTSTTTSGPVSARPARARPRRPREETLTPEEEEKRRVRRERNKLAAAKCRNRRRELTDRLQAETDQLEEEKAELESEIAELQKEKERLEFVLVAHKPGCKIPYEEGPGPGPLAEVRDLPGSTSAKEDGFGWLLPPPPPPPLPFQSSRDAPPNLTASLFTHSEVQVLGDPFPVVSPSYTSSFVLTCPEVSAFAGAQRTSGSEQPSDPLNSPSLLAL
S100A4 inh HTS: inhibitors of human S100A4 binding to myosin IIA peptide. S100A4/TAMRA-MyoIIA peptide fluorescence polarization. P26447. inhibition, % at 10.7 µM. 360,000 compounds, 0.14% hits;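 active = mean inhibition of at least 70% across replicates, with every replicate also reaching that level; inconclusive = mean inhibition reaches 70% but some replicates fall short; inactive = mean inhibition below 70%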
Target sequence (P26447 whole entry, looked up): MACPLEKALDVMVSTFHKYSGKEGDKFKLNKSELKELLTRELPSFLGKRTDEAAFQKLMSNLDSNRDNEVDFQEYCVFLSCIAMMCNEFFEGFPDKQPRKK
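assay system = human S100A4 monomer with TAMRA-labelled myosin IIA peptide | also added = labelled myosin peptide probe, 5 nM | incubation = 5 min between mix addition and reading | control set = DMSO and TFP controls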
Statin myotox sup: protects C2C12 myotubes from simvastatin toxicity. ATP luminescence, 48 h; scaled: DMSO 0, geranylgeraniol control 100. rescue of ATP level, % at 7.49 µM. 330,000 compounds, 0.78% hits. AID 602340;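 active = mean ATP rescue above about 67%, or every replicate alone reaching that limit, limit read from the data, passing the limit was not always enough; inconclusive = no clear call, values can overlap the other calls; inactive = mean under the limit and some replicate under it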;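 also: myotubes were challenged with 10 µM simvastatin during compound exposure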
CAL PDZ FP-1: inhibitors of human CAL PDZ peptide binding | Q9HD26 | purified CAL PDZ, TMR-peptide fluorescence polarization, 1 h | inhibition, % at 20 µM | 330,000 compounds, 0.02% hits;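 active = highest replicate inhibition of at least 40%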;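 also: plate controls were DMSO neutral control wells for no effect and unlabeled competitor peptide control wells for full effect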
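material = purified tagged CAL PDZ domain construct (CerCALP) | compound dosing = 20 µM, one dose | times = 1 h at RT | measured by = fluorescence polarization from S- and P-plane intensities, G-factor corrected | read-out = inhibition from polarization loss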
CAL PDZ FP-2: CAL PDZ (human) peptide binding inhibition | Q9HD26 | purified CAL PDZ, TMR-peptide fluorescence polarization, 1 h | inhibition, % at 24.9 µM | 300,000 compounds, 0.92% hits | AID 602252;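 active = mean inhibition of at least 30% with at least half of replicates also reaching 30%; inconclusive = no clear call, values can overlap the other calls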;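 also: 0% = DMSO neutral control and 100% = excess unlabeled competitor peptide PRC23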
dFosB act-2: activators of mouse delta FosB homodimer DNA binding | AID 588690 | 2,400 tested, under 10 active | activation, % at 24.9 µM | purified delta FosB, TAMRA-CDK5 oligo fluorescence polarization; normalised: neutral wells 0, positive control 100 | shares compounds with dFosB act-1;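 active = highest replicate activation at or above 34% and every replicate reaching that threshold; inconclusive = meets only one of the two criteria; inactive = meets neither criterion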;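 also: higher polarization means more probe DNA bound by delta FosB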
Active calls of the source: *; ? = inconclusive; · = not tested or not shown. An excerpt weighted towards active compounds, which were near 2% of everything screened.

SMILES	CDK5 p35 inh	dFosB act-1	S100A4 inh HTS	Statin myotox sup	CAL PDZ FP-1	CAL PDZ FP-2	dFosB act-2
CCc1nnc(NC(=O)c2cccc(S(=O)(=O)N3CCc4ccccc43)c2)s1	-2	34*	·	2	-1	-4	0
COc1cccc(-c2cc(C(=O)Nc3ccc([N+](=O)[O-])cn3)c3ccccc3n2)c1	0	1	·	·	-2	0	·
CC[C@]12c3[nH]c4cc(CCC(=O)N(C)C)ccc4c3CCN1C(=O)[C@@H](CC(=O)NCCc1ccccn1)C[C@@H]2C(=O)N1CCN(C(=O)C2CC2)CC1	-5	-6	-14	3	1	0	·
Cc1ccc2cc(CN(C(=O)c3ccco3)c3ccccc3)c(=O)[nH]c2c1	3	-8	·	38	-1	-4	·
COc1ccccc1-n1c(SC)nc2c(sc(=S)n2-c2ccccc2)c1=O	-1	24*	-8	-1	0	2	1
O=C(C=C1SCCS1)/C=C/c1ccco1	1	-5	·	·	-1	-3	·
Cc1cccc(OCC(=O)OCC(=O)Nc2sccc2C(N)=O)c1	-1	-8	-5	-6	-2	·	·
CNc1nc(N/N=C/c2cc3c(cc2[N+](=O)[O-])OCO3)nc(Nc2ccccc2)n1	-2	55*	7	·	-4	1	6
O=C(COC(=O)CNC(=O)c1ccc(Br)cc1)Nc1nnc(-c2ccccc2)o1	-1	20*	-5	0	-2	-2	-1
Cc1c(O)ccc2c(CN3CCN(C/C=C/c4ccccc4)CC3)cc(=O)oc12	0	18*	-7	·	-1	-6	7
COc1ccc(NC(=O)Nc2ccccc2F)cc1Cl	0	22*	-2	-20	-2	-3	2
COc1ccccc1C(=O)Nc1ccnn1C1CCN(C/C=C/c2ccc(F)cc2)CC1	1	-10	2	·	0	28	·
COc1ccc(-n2nnnc2SCC(=O)c2ccc3c(c2)OCCO3)cc1	-4	23*	·	15	·	-4	2
CC(C)(C)OC(=O)N1Cc2cc3ccccc3nc2C1	·	·	-9	·	·	·	·
COc1ccc(S(=O)(=O)N2CCC(C(=O)N[C@@H](C)C(=O)NC3CCCC3)CC2)cc1	-2	20*	9	18	-2	0	5
Cc1onc(-c2ccccc2Cl)c1C(=O)N(Cc1nc(-c2ccccc2)no1)C1CCCCC1	-1	-5	·	6	0	·	·
CC(=O)Nc1ccc(S(=O)(=O)NCCC(=O)Nc2cccc(Cl)c2)cc1	-1	-1	-8	-41	-3	-10	·
C/C(=N\OC(=O)NC(C)C)c1sc(-c2ccccc2)nc1C	-1	-15	·	·	·	6	·
CC(C)C1N(c2ccccc2)C(N)=C(C#N)C1(C#N)C#N (stereo not given)	1	0	·	19	·	-4	·
Cc1cc(C)n(CC(O)COc2ccccc2[N+](=O)[O-])n1 (stereo not given)	-1	-6	·	·	-3	-2	·
O=C(CN1CCN(CCN2C(=O)c3cccc4cccc(c34)C2=O)CC1)c1ccc(F)cc1	0	33*	·	·	-3	-2	2
Cc1ccc(NC(=O)COC(=O)c2cccc(N3C(=O)c4ccccc4C3=O)c2)cc1	0	50*	-3	·	1	1	-2
Cc1cc([N+](=O)[O-])nn1CC(=O)N(C)Cc1ccccc1	0	5	8	1	·	-5	·
CCN(CC)CCNc1ncnc2c1sc1nc(N3CCOCC3)c3c(c12)CCCC3	-1	31*	-9	·	-7	-12	-6
COc1ccc(/C=N/NC(=O)c2ccc(NC(C)=O)cc2)cc1COc1ccc(F)cc1F	-3	68*	-4	-1	-1	-4	0
SMILES	CDK5 p35 inh	dFosB act-1	S100A4 inh HTS	Statin myotox sup	CAL PDZ FP-1	CAL PDZ FP-2	dFosB act-2
Cc1cc(=O)[nH]c(N/N=C/C=C/c2ccccc2)n1	-1	7	-3	·	-3	-2	·
O=C(NCc1ccc2c(c1)OCO2)c1ccc2c(=O)n(C3CCCC3)c(=O)[nH]c2c1	1	40*	·	3	-4	-3	-4
O=C(CSc1nc(C2CC2)nc2ccccc12)Nc1ccccc1	1	36*	-1	16	-1	-11	-2
Cc1ccccc1C(=O)Nc1nnc(CC(=O)N/N=C/c2ccncc2)s1	1	38*	3	8	-1	-6	0
Cc1cc(NC(=O)CSc2nnc(COc3cccc(C)c3C)n2C)no1	4	21*	·	·	0	·	3
CCCN(CCO)Cc1cccc(Oc2ccccc2)c1	-1	3	·	16	-3	-2	·
O=C(CSc1ccc(-c2ccc(-n3cccn3)cc2)nn1)Nc1ccccc1F	0	25*	1	·	-3	-2	3
CC(=O)c1cccc(NC(=O)c2ccccc2-c2ccccc2C(=O)O)c1	-2	0	-18	-1	0	-2	·
COc1ccc(NS(=O)(=O)c2ccc3oc(=O)ccc3c2)cc1	-1	-2	6	-4	·	-5	·
CC(=O)c1c(C)[nH]c(C(=O)OCC(=O)c2ccc3c(c2)NC(=O)CO3)c1C	-1	30*	-10	-8	-1	81*	4
Cc1ccc2nc(SCC(=O)Nc3ccccc3N3CCOCC3)c(C#N)cc2c1	-1	-2	·	-79	·	3	·
COc1cc(-c2cc3nc(C)c(C)c(=O)n3[nH]2)cc(OC)c1OC	-2	22*	0	2	-5	-1	5
COc1ccc(C(=O)Nc2ccc3c(c2)C(=O)NC3=O)cc1	2	49*	-5	-7	-1	·	3
CC(NC(=O)C(C)N1C(=O)c2cccc([N+](=O)[O-])c2C1=O)c1ccccc1 (stereo not given)	0	-9	-6	-4	·	3	·
CCC(=O)NNC(=O)CCC(=O)Nc1ccccc1	·	·	-2	·	·	·	·
NC(=O)Nc1ccc(C(=O)OCC(=O)Nc2sccc2C(N)=O)cc1	1	17*	-6	4	-4	-9	-7
O=C(C[n+]1cnn(CC(=O)c2ccc(Cl)cc2Cl)c1)c1ccc([N+](=O)[O-])cc1	4	32*	-7	·	1	0	2
Cc1cc(NC(=O)c2cncc(Br)c2)ccc1NC(=O)c1cc2ccccc2o1	2	58*	-4	-38	-2	-5	0
CCOC(=O)N1CCN(S(=O)(=O)c2ccc(C(=O)Nc3nc4ccccc4s3)cc2)CC1	1	23*	-18	-7	-2	-3	0
